# SENP8 block-1: blocks the human protease SENP8. Q96LD8. purified SENP8, Z-RLRGG-aminoluciferin cleavage, luminescence. inhibition, % at 10 µM. 1.2% of 330,000 active. AID 2540; in the data active = inhibition above about 50%
# SENP6 inh: blocks the human protease SENP6; Recombinant SENP6 catalytic domain, aminoluciferin luminescence; 1.8% of 330,000 active; inhibition, % at 10 µM; Q9GZR1;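 active = inhibition above about 50% at the single tested dose, limit read from the data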;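 note: plate controls were DMSO wells with enzyme for no effect and DMSO wells lacking enzyme for full effect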
# UBC13 inh: human UBC13 polyubiquitination inhibition. P61088. UBC13 polyubiquitin chain formation, TR-FRET. inhibition, % at 20 µM. 0.47% of 330,000 active; in the data active = inhibition above about 45%, passing the limit was not always enough
# SENP7 inh: SENP7 protease inhibition; recombinant SENP7, Z-RLRGG-aminoluciferin luminescence, 40 min; 1.5% of 330,000 active; inhibition, % at 5 µM; Q9BQF6;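 active = inhibition above about 50% at the single test dose, limit read from the data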;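 note: plate controls were DMSO with enzyme for no effect and no enzyme buffer wells for full effect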
# Apaf-1 inh: human Apaf-1 inhibition; O14727; reconstituted apoptosome caspase-3 activity, DEVD-Rh110 fluorescence; inhibition, % at 20 µM; 0.71% of 330,000 active; AID 489030; active = inhibition of at least 40% at 20 µM;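 note: plate controls were DMSO wells for no effect and DEVD-CHO caspase inhibitor wells for full effect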
# Target sequence (O14727 whole entry, looked up): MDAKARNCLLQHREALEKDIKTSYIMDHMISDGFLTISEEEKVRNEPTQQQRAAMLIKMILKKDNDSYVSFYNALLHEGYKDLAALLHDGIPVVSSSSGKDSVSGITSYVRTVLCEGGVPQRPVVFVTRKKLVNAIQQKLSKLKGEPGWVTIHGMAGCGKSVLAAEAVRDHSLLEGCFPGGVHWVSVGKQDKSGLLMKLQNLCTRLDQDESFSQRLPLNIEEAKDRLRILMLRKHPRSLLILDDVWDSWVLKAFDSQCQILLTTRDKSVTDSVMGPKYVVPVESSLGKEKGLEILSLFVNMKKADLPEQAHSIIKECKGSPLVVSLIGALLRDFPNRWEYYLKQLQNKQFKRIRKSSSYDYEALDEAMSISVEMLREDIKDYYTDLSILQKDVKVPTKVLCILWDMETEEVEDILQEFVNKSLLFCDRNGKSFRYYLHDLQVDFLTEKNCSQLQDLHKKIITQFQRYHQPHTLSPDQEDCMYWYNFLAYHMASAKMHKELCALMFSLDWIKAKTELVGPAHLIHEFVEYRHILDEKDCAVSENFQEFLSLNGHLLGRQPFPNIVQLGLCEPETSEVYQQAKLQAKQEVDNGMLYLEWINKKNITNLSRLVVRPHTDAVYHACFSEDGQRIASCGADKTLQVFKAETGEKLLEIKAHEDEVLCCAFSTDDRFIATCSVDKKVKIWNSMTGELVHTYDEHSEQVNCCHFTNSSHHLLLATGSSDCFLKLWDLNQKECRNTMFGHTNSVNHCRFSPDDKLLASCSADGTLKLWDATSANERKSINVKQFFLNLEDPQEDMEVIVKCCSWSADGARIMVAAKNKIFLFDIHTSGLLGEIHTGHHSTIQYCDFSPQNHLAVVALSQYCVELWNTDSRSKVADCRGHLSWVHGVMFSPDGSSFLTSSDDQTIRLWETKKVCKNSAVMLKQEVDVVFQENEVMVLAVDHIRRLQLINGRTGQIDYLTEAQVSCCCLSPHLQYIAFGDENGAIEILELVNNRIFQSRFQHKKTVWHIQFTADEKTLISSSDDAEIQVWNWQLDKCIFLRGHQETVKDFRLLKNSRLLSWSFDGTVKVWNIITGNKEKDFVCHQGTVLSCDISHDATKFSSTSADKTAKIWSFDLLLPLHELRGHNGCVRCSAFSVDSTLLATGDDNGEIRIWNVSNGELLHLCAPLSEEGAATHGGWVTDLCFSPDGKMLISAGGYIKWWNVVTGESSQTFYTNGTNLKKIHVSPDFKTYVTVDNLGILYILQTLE
#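 Material: reconstituted apoptosome with Apaf-1, cytochrome c, caspase-9, procaspase-3, dATP; medium: pH 7.5 Hepes buffer with CHAPS, BSA, DTT; also added: cytochrome c and DEVD-Rh110 substrate; timing: 30 min plus 50 min, RT; signal: Rh110 fluorescence intensity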
# SENP8 block-2: SENP8 (human) protease inhibition; recombinant SENP8, Nedd8 substrate fluorescence; inhibition, % at 20 µM; 0.64% of 360,000 active; AID 602440; in the data active = inhibition mostly above about 40%, no sharp cut-off; inactive = mostly below about 27%
# SENP8 conf: human SENP8 inhibition, confirmed | shares compounds with SENP7 inh | 40% of 6,200 active | Recombinant SENP8, Z-RLRGG-aminoluciferin luminescence, 60 min | inhibition, % at 12.5 µM;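 active = mean inhibition across replicates above about 50%, limit read from the data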
# SENP6 conf: human SENP6 inhibition, confirmed; shares compounds with SENP7 inh; recombinant SENP6, Z-RLRGG-aminoluciferin luminescence; inhibition, % at 12.5 µM; 58% of 6,200 active; AID 488915
# SENP7 conf: confirmation of human SENP7 protease inhibitors | shares compounds with SENP7 inh | inhibition, % at 12.5 µM | 69% of 6,200 active | recombinant SENP7, Z-RLRGG-aminoluciferin luminescence, 40 min | AID 488917
# Casp3 SENP sel: inhibits human caspase-3 in SENP selectivity test; shares compounds with SENP7 inh; purified caspase-3, Z-DEVD-aminoluciferin luminescence, 60 min; inhibition, % at 12.5 µM; 60% of 6,200 active; AID 488918;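 active = mean inhibition above about 50%, limit read from the data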;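 note: plate controls were enzyme with DMSO for no effect and wells without caspase-3 for full effect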
# Luc interf: luminescence interference (SENP counter-screen) | 39% of 6,200 active | Pre-incubated SENP8/Z-RLRGG-aminoluciferin, luciferase luminescence interference | shares compounds with SENP7 inh | inhibition, % at 12.5 µM | AID 488919;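 active = mean inhibition above about 50% when retested at one dose, limit read from the data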;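 note: plate controls were DMSO wells with completed reaction for no effect and substrate without enzyme for full effect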
# * marks the source's active call; other numbers are inactive results; x = no result given. Rows were chosen to be rich in hits. Some 3% of all compounds tested hit in one or more screens of this group.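 Rule for the calls, unless noted: active = mean inhibition above about 50% in the one-dose retest (limit read from the data); inactive = the rest.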
SMILES,SENP8 block-1,SENP6 inh,UBC13 inh,SENP7 inh,Apaf-1 inh,SENP8 block-2,SENP8 conf,SENP6 conf,SENP7 conf,Casp3 SENP sel,Luc interf
c1ccc2nc(-c3ccncc3)ccc2c1,8.4,53.3*,2.3,36.2,2.3,15.9,29.9,30.4,60.5*,67.1*,39.0
Cc1nc(Nc2ccccc2)sc1-c1ccccc1,82.5*,90.1*,16.8,89.6*,17.2,-110.5,93.9*,93.8*,99.7*,70.7*,37.7
Cc1oc2ccc(OCc3ccc(Br)cc3)cc2c1C(=O)O,10.5,68.4*,-7.6,-3.9,4.2,11.2,36.5,80.0*,63.0*,56.1*,26.9
Oc1ccc(/C=N/NC(=S)Nc2cccnc2)cc1,-3.9,-15.4,9.0,11.2,-1.5,-22.0,x,x,x,x,x
COc1ccc(NC(=O)CN(C)C(=O)c2cccc(S(=O)(=O)Nc3ccc(OC)cc3)c2)cc1,-16.0,-12.4,-2.7,8.7,0.7,-0.6,x,x,x,x,x
Cc1oc2ccc(OCc3ccc(Cl)cc3)cc2c1C(=O)O,59.3*,77.8*,6.6,-1.4,10.5,12.6,78.8*,80.5*,92.8*,65.6*,60.5*
CCOC(=O)c1cccc(NC(=O)c2ccc3c(c2)OCO3)c1,24.3,59.8*,-7.6,44.6,3.3,14.2,51.0*,46.9,74.4*,54.1*,37.8
O=c1cc(-c2ccccc2)nc(SCCOc2ccccc2Cl)[nH]1,-11.0,-19.4,-7.9,0.9,13.5,-5.6,x,x,x,x,x
Cc1c(C(=O)N2CCC2(C)C(=O)O)oc2ccccc12 (centres undefined),x,x,x,x,x,19.5,x,x,x,x,x
Cc1ccc(Nc2ncnc3sc(C)c(C)c23)cc1,-3.3,-21.9,-6.6,-1.7,8.4,-2.4,x,x,x,x,x
Cc1ccc(-n2ncc3c2CCCC3NC(=O)CCCN2CCCCC2=O)cc1C (centres undefined),-1.4,0.9,10.7,-5.9,-12.6,2.3,x,x,x,x,x
O=C(Cn1ncc2c([nH]c3ccccc32)c1=O)N1CCc2ccccc2C1,0.3,6.8,-2.7,-2.0,-4.4,1.5,x,x,x,x,x
CC(=O)Nc1ccc(-c2nnn(CC(=O)c3ccc(F)cc3)n2)cc1Cl,0.7,82.4*,7.6,-0.8,-16.9,16.8,14.2,8.6,2.7,-2.2,-1.1
O=C(c1ccccc1)N1CCN(c2ccc([N+](=O)[O-])c(NCc3cccnc3)c2)CC1,-5.6,-24.2,-33.5,-9.6,11.2,21.4,x,x,x,x,x
O=[N+]([O-])c1ccc(S(=O)(=O)N/N=C/c2ccc3c(c2)OCO3)cc1,3.1,-5.1,-6.0,-3.0,9.4,12.1,x,x,x,x,x
COc1cc(/C=N/Nc2nncc3ccccc23)cc(OC)c1OC,58.8*,69.6*,-14.8,78.3*,10.2,21.4,77.1*,75.4*,93.5*,81.5*,70.6*
O=C(CCCN1C(=O)/C(=C/c2ccccc2Cl)SC1=S)N1CCOCC1,86.5*,79.5*,-6.6,87.7*,21.1,7.5,32.4,55.4*,63.9*,63.3*,33.7
O=C(N/N=C/C(Cl)=C\c1ccccc1)c1cccs1,52.1*,62.7*,-4.0,42.5,17.9,-19.0,9.4,58.7*,85.4*,31.2,8.8
CN=c1scc(C)n1/N=C/c1ccc(O)cc1O,76.5*,77.9*,8.7,77.5*,5.7,-33.3,90.3*,88.3*,99.1*,88.0*,85.6*
O=C(CCCc1ccccc1)c1ccccc1,59.1*,79.8*,-4.8,60.0*,9.9,10.9,-6.5,46.5,86.1*,40.4,10.9
CCC1=NN(C(=O)c2ccc(Cl)cc2)C(O)(c2ccccc2)C1 (centres undefined),-14.1,-4.4,-6.8,-15.8,9.5,22.3,x,x,x,x,x

# Source: PubChem BioAssay
